Measured values pooled from the literature.
Protocols differ between the studies behind these lines.
Observed: cell growth or viability

| Compound | cell line | technique | tested at | time | endpoint | result |
| --- | --- | --- | --- | --- | --- | --- |
| Cc1ccc(C(CS(=O)(=O)c2ccccc2)=NNC2=NC(=O)C(=NNc3ccc([N+](=O)[O-])cc3)S2)cc1 | SK-MEL-23 | MTT | 0.4 µM | 48 h | viability | 75.9% |
| COc1cccc(Oc2ccccc2NC(=O)CNC(=O)c2cccc3ccccc23)c1 | RXF 393 | SRB |  | 48 h | GI50 | 0.166 µM |
| Clc1ccccc1-c1ccc(CNCC2(N3CCCC3)COC2)o1 | A 172 |  | 30 µM | 48 h | viability | 70.6% |
| C[C@@H](Oc1cc(-c2cnn(C3CCNCC3)c2)cnc1N)c1c(Cl)ccc(F)c1Cl | NCI-H2228 | MTT | 0.2 µg/mL | 72 h | inhibition | 64.4% |
| COc1ccc(-c2ccc(-c3ccc(C(=N)N)nc3)s2)cc1Cl | RXF 393 |  |  |  | GI50 | 1.76 µM |
| CC(C)(C)c1nc(-c2cccc(NS(=O)(=O)c3c(F)cccc3F)c2F)c(-c2ccnc(N)n2)s1 | SK-MEL-23 | MTT | 100 µM | 48 h | viability | 34.4% |
| COc1cc(-c2ccc(-c3ccc(C(=N)N)nc3)s2)cc(OC)c1OC | RXF 393 |  |  |  | GI50 | 2.19 µM |
| Fc1ccc2[nH]cc(CNCC3(N4CCC(F)C4)COC3)c2c1 (stereo not shown) | A 172 |  | 30 µM | 48 h | viability | 80.6% |
| Cc1ccc(C(CS(=O)(=O)c2ccccc2)=NNc2nc(C)c(N=Nc3cccc(C)c3)s2)cc1 | SK-MEL-23 | MTT | 1.6 µM | 48 h | viability | 59.5% |
| c1ccc(-c2ccc(CNCC3(N4CCCC4)COC3)o2)cc1 | A 172 |  | 30 µM | 48 h | viability | 78.5% |
| Cc1ccc(C(CS(=O)(=O)c2ccccc2)=NN=C2N=C(c3ccc(Br)cc3)CS2)cc1 | SK-MEL-23 | MTT | 1.6 µM | 48 h | viability | 72.1% |
| Cc1cc(Nc2ncc(Cl)c(Nc3ccccc3S(=O)(=O)C(C)C)n2)c(OC(C)C)cc1C1CCNCC1 | NCI-H2228 | MTT | 1 µg/mL | 72 h | inhibition | 80% |
| c1ccc(-c2ccc(CNCC3(N4CCCC4)COC3)s2)cc1 | A 172 |  | 30 µM | 48 h | viability | 74.6% |
